Test results taken from ChEMBL document CHEMBL1177766, “2-Substituted N-aryl piperazines as novel triple reuptake inhibitors for the treatment of depression” (Bioorg Med Chem Lett, 2010).

Assay: Clearance in human liver microsomes assessed per mg of protein by LC/MS analysis
Type: ADME, Microsome
Method in brief: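 Human liver microsomes at 0.5 mg/mL protein. Reaction started with NADPH, run at 37 °C without shaking. Aliquots taken at 0.1, 10, 20 and 30 min for LC/MS analysis. Clearance expressed in µL/min/mg.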

Structure (SMILES)	microsomal CLint [µL/min/mg]
Fc1cc(N2CCNCC2Cc2ccccc2)cc2cc[nH]c12 (stereo not drawn)	16.8
c1ccc(CC2CNCCN2c2ccc3[nH]ccc3c2)cc1 (stereo not drawn)	43.3
c1ccc(CC2CNCCN2c2ccc3[nH]ncc3c2)cc1 (stereo not drawn)	3.8
